# Measurements collected from several papers.
# Protocols differ between the studies behind these lines.
# Target: Ephrin type-A receptor 2 (EPHA2, Homo sapiens, UniProt P29317)
SMILES,observed,mode,technique,concentration,endpoint,result
CCCCC(=O)Nc1ccc(-c2ccc3ncn(CCC)c(=O)c3c2)cn1,binding,,competition with immobilised ligand,0.5 µM,remaining binding,100%
Cc1cc(O)c(-c2ccc([C@@H](C)CN(C)C)cc2)c2c1[nH]c(=O)c1sccc12,cell-free assay,inhibitor,,0.1 µM,inhibition,-2.28%
C1=C/COCc2cc(ccc2OCCN2CCCC2)Nc2nccc(n2)-c2cccc(c2)COC/1,binding,,,0.1 µM,remaining binding,100%
COc1ccc2oc(-c3ccc4nc(N)oc4c3)c/c(=N\c3ccccc3NC(=O)CCN)c2c1,binding,,,1 µM,remaining binding,99%
COc1ccc2[nH]c3c4[nH]c5ccc(OC)cc5c4c4c(c3c2c1)C(=O)NC4=O,binding,,competition with immobilised ligand,1 µM,remaining binding,85%
C#Cc1cnc(Nc2ccnc(CO)c2)nc1Nc1ccccc1S(C)(=O)=NC#N (stereo not shown),cell-free assay,,,1 µM,remaining signal,70%
C=CC(=O)N1CCC[C@@H](n2nc(-c3ccc(Oc4ccccc4)cc3)c3c(N)ncnc32)C1,enzyme activity,inhibitor,,1 µM,inhibition,4%
N#Cc1ccc(NC(=O)Nc2ccccc2)cc1,cell-free assay,,competition with immobilised ligand,25 µM,remaining binding,100%
Cc1ccc(NC(=O)c2ccnc(C(F)(F)F)c2)cc1-c1cc(OCCO)nc(N2CCOCC2)c1,binding,,competition with immobilised ligand,1 µM,remaining binding,63%
C=CC(=O)N1CCC([C@@H]2CCNc3c(C(N)=O)c(-c4ccc(Oc5ccccc5)cc4)nn32)CC1,cell-free assay,,,1 µM,inhibition,10%
